From ChEMBL document CHEMBL4387722

Assays:
[1] = molecular target: T1, Phosphotyrosine protein phosphatase (Mycobacterium tuberculosis, UniProt A0A045ISB3); test: Inhibition of Mycobacterium tuberculosis His-tagged PtpB expressed in Escherichia coli Rosetta 2 (DE3) using pNPP as substrate after 30 mins by spectrophotometric method
T1 sequence (A0A045ISB3 whole entry): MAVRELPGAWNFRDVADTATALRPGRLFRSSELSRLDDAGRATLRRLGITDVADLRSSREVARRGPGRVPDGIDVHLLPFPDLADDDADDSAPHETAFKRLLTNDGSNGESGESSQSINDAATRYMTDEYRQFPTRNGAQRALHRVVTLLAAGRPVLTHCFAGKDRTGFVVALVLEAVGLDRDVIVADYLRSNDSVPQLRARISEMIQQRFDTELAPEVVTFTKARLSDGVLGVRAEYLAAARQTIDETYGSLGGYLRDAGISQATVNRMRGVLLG

[2] = molecular target: T2, Tyrosine-protein phosphatase non-receptor type 5 (Homo sapiens, UniProt P54829); test: Inhibition of human PTPN5 expressed in Escherichia coli Rosetta 2 (DE3) using pNPP as substrate after 45 mins by spectrophotometric method
T2 sequence (P54829 whole entry): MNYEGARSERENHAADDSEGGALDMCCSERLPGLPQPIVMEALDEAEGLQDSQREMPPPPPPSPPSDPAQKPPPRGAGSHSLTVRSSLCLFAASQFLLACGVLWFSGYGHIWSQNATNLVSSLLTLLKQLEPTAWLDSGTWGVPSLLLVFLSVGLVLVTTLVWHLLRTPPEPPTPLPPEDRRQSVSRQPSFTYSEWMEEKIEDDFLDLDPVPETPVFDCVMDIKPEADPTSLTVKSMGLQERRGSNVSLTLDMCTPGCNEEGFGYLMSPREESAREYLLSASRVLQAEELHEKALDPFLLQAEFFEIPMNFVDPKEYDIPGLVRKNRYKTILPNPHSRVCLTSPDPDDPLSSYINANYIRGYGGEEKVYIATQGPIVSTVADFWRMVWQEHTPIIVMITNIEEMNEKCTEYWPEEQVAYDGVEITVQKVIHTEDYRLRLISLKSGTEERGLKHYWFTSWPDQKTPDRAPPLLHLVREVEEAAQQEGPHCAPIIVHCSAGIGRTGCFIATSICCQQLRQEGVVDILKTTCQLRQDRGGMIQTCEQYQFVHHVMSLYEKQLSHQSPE

[3] = molecular target: T3, Tyrosine-protein phosphatase non-receptor type 1 (Homo sapiens, UniProt P18031); test: Inhibition of human PTPN1 expressed in Escherichia coli Rosetta 2 (DE3) using pNPP as substrate after 45 mins by spectrophotometric method
T3 sequence (P18031 whole entry): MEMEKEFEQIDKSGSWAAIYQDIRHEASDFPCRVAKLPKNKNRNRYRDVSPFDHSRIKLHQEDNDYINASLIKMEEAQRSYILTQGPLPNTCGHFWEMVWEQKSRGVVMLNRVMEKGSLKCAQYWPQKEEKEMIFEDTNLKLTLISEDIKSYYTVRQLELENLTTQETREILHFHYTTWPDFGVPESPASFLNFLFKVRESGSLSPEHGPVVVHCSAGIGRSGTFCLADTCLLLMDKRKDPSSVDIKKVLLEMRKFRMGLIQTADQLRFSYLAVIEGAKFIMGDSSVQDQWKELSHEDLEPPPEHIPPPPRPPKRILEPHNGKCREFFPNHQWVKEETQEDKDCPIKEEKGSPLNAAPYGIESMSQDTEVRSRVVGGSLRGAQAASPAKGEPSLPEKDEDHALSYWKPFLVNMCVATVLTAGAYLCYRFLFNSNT

[4] = tested on: Mycobacterium tuberculosis; test: Antitubercular activity against Mycobacterium tuberculosis H37Rv after 5 days at 200 uM relative to control; assay type: functional; conditions: 120 h
Outline: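 M. tuberculosis grown in liquid culture with compound at a fixed 200 μM for 5 days. Growth inhibition expressed as percent of control.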

[5] = molecular target: T4, Tyrosine-protein phosphatase non-receptor type 2 (Homo sapiens, UniProt P17706); test: Inhibition of human PTPN2 expressed in Escherichia coli Rosetta 2 (DE3) using pNPP as substrate after 45 mins by spectrophotometric method
T4 sequence (P17706 whole entry): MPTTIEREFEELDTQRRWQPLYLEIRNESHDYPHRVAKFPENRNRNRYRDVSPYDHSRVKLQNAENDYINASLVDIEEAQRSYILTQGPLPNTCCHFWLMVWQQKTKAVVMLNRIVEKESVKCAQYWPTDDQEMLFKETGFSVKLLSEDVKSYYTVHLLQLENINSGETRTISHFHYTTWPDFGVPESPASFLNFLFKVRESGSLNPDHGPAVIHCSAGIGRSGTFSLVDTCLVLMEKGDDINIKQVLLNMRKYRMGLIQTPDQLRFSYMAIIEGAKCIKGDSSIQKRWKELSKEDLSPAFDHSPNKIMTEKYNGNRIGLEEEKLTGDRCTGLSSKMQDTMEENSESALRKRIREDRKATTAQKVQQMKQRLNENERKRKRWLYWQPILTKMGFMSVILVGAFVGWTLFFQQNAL

Compound | IC50 [1] [µM] | IC50 [2] [µM] | IC50 [3] [µM] | inhibition at 200 µM [4] [%] | IC50 [5] [µM]
O=S(=O)(Nc1ccc(-c2nc3cc(NS(=O)(=O)c4cccc(C(F)(F)F)c4)ccc3o2)cc1)c1cccc(C(F)(F)F)c1 | 2.9 | 16 | 12 | 0 | 12
O=S(=O)(Nc1ccc2oc(-c3ccc(NS(=O)(=O)c4cccc5ccccc45)cc3)nc2c1)c1ccc(Cl)s1 | 2.7 | 9.1 | 5.4 | 0 | 15
O=c1ccc2cc(S(=O)(=O)Nc3ccc(-c4nc5cc(NS(=O)(=O)c6ccc7oc(=O)ccc7c6)ccc5o4)cc3)ccc2o1 | 8.7 | 17 | 6.3 | 23 | 9.1
O=S(=O)(Nc1ccc(-c2nc3cc(NS(=O)(=O)c4cccc5ccccc45)ccc3o2)cc1)c1ccc(Cl)s1 | 2.2 | 5.1 | 6.5 | 12 | 7.3
O=S(=O)(Nc1ccc(-c2nc3cc(NS(=O)(=O)c4ccc(Cl)s4)ccc3o2)cc1)c1ccc(F)c(C(F)(F)F)c1 | 6.8 | 14 | 8.6 | 0 | 8.5
O=c1ccc2cc(S(=O)(=O)Nc3ccc(-c4nc5cc(NS(=O)(=O)c6ccc(Cl)s6)ccc5o4)cc3)ccc2o1 | 5.5 | 15 | 8.4 | 0 | 17
O=S(=O)(Nc1ccc(-c2nc3cc(NS(=O)(=O)c4ccc5nsnc5c4)ccc3o2)cc1)c1ccc2nsnc2c1 | 6.4 | 11 | 8 | 0 | 11
CCc1ccc(S(=O)(=O)Nc2ccc(-c3nc4cc(NS(=O)(=O)c5ccc(Cl)s5)ccc4o3)cc2)cc1 | 6.5 | 12 | 14 | 11 | 12
O=S(=O)(Nc1ccc2oc(-c3ccc(NS(=O)(=O)c4ccc(Cl)s4)cc3)nc2c1)c1ccc(Br)cc1 | 4.1 | 12 | 6.9 | 28 | 14
O=S(=O)(Nc1ccc(-c2nc3cc(NS(=O)(=O)c4ccc5ncsc5c4)ccc3o2)cc1)c1ccc2ncsc2c1 | 20 | 20 | 7 | 0 | 12
O=S(=O)(Nc1ccc(-c2nc3cc(NS(=O)(=O)c4ccc5ccccc5c4)ccc3o2)cc1)c1ccc2ccccc2c1 | 4.4 | 6.2 | 4.3 | 0 | 24
Cc1cccc(S(=O)(=O)Nc2ccc(-c3nc4cc(NS(=O)(=O)c5cccc(C)c5)ccc4o3)cc2)c1 | 5.8 | 16 | 13 | 0 | 17
O=S(=O)(Nc1ccc(-c2nc3cc(NS(=O)(=O)c4ccc(Cl)s4)ccc3o2)cc1)c1ccc2ccccc2c1 | 3.9 | 11 | 6.9 | 0 | 13
O=C(O)c1ccccc1S(=O)(=O)Nc1ccc(-c2nc3cc(NS(=O)(=O)c4ccccc4C(=O)O)ccc3o2)cc1 | 4.2 | > 100 | > 100 | 22 | > 100
O=S(=O)(Nc1ccc(-c2nc3cc(NS(=O)(=O)c4cccc5nonc45)ccc3o2)cc1)c1ccc(Cl)s1 | 8.6 | 19 | 16 | 14 | 25
O=S(=O)(Nc1ccc2oc(-c3ccc(NS(=O)(=O)c4ccc(Cl)s4)cc3)nc2c1)c1cccc(C(F)(F)F)c1 | 7.1 | 16 | 13 | 0 | 20
COC(=O)c1ccccc1S(=O)(=O)Nc1ccc(-c2nc3cc(NS(=O)(=O)c4ccccc4C(=O)OC)ccc3o2)cc1 | 11 | 21 | 10 | 0 | 14
O=S(=O)(Cc1ccccc1)Nc1ccc(-c2nc3cc(NS(=O)(=O)Cc4ccccc4)ccc3o2)cc1 | 27 | 25 | 23 | 0 | 31
C=Cc1ccc(S(=O)(=O)Nc2ccc3oc(-c4ccc(NS(=O)(=O)c5ccc(Cl)s5)cc4)nc3c2)cc1 | 3.9 | 12 | 7.2 | 10 | 12
O=C(O)c1ccc(S(=O)(=O)Nc2ccc(-c3nc4cc(NS(=O)(=O)c5ccc(C(=O)O)cc5)ccc4o3)cc2)cc1 | 12 | > 100 | > 100 | 10 | > 100
O=[N+]([O-])c1ccccc1S(=O)(=O)Nc1ccc(-c2nc3cc(NS(=O)(=O)c4ccccc4[N+](=O)[O-])ccc3o2)cc1 | 10 | 29 | 28 | 39 | 28
O=S(=O)(Nc1ccc(-c2nc3cc(NS(=O)(=O)c4ccc(Cl)s4)ccc3o2)cc1)c1ccc2ncsc2c1 | 7.1 | 13 | 7.9 | 33 | 11
Cc1ccc(S(=O)(=O)Nc2ccc(-c3nc4cc(NS(=O)(=O)c5ccc(C)cc5)ccc4o3)cc2)cc1 | 6.9 | 14 | 14 | 0 | 18
O=S(=O)(Nc1ccc(-c2nc3cc(NS(=O)(=O)c4ccccc4C(F)(F)F)ccc3o2)cc1)c1ccccc1C(F)(F)F | 8.1 | 15 | 14 | 35 | 22
COc1ccc(S(=O)(=O)Nc2ccc3oc(-c4ccc(NS(=O)(=O)c5ccc(Cl)s5)cc4)nc3c2)cc1 | 9.6 | 16 | 12 | 41 | 24
O=S(=O)(Nc1ccc(-c2nc3cc(NS(=O)(=O)c4ccc(Cl)s4)ccc3o2)cc1)c1cccs1 | 3.4 | 9.3 | 4.9 | 0 | 9.5
O=S(=O)(Nc1ccc(-c2nc3cc(NS(=O)(=O)c4ccc(Cl)s4)ccc3o2)cc1)c1ccc(Cl)c(C(F)(F)F)c1 | 2 | 12 | 7.6 | 0 | 13
O=[N+]([O-])c1cc(S(=O)(=O)Nc2ccc(-c3nc4cc(NS(=O)(=O)c5ccc(Cl)s5)ccc4o3)cc2)ccc1Cl | 4 | 15 | 8 | 29 | 18
O=S(=O)(Nc1ccc(-c2nc3cc(NS(=O)(=O)c4ccc(Cl)s4)ccc3o2)cc1)c1ccccc1 | 6.7 | 17 | 19 | 41 | 29
